In ChEMBL document CHEMBL1124632 (J Med Chem, 1989):

Assays:
[1] = target: T1, 5-hydroxytryptamine receptor 1A (Rattus norvegicus, UniProt P19327); test: (§1) Inhibitory activity against 5-hydroxytryptamine 1A receptor of rat hippocampal tissue using [3H]OH-DPAT as radioligand.
T1 sequence (P19327 whole entry): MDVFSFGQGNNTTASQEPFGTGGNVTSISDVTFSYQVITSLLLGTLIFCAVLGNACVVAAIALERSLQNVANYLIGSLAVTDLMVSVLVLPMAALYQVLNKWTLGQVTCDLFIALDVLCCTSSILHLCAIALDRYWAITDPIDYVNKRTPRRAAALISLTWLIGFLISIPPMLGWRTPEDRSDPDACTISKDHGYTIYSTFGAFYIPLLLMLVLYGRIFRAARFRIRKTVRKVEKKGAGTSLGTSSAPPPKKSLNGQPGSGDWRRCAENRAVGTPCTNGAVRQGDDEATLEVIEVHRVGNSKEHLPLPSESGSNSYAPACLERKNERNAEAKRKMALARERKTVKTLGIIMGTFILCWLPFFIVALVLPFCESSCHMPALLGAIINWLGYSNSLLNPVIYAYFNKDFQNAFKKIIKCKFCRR

[2] = target: T2, 5-hydroxytryptamine receptor 1B (Rattus norvegicus, UniProt P28564); test: (§2) Inhibitory activity against 5-hydroxytryptamine 1B receptor of rat striatal membrane homogenate using [3H]5-HT as the radioligand.
Adrenergic receptor beta = Adrenergic receptor beta (Rattus norvegicus, UniProt P18090+P10608+P26255); test: Inhibitory activity against beta adrenergic receptor of rat frontal cortex homogenate using (1.0 nM) [3H]- dihydroalprenolol; type: tissue-based
[3] = target: T1, 5-hydroxytryptamine receptor 1A; test: as §1; type: tissue-based, Hippocampus
Outline: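 Rat hippocampal membranes (4 mg wet weight), washed and preincubated 15 min at 37 °C, in 50 mM Tris HCl with 0.5 mM Na₂EDTA, 10 mM MgSO₄, 10 μM pargyline and 0.1% ascorbate. 0.1 nM [³H]8-OH-DPAT, 1 μM 8-OH-DPAT for nonspecific binding. Eleven competitor concentrations, at least triplicate. Incubated 30 min at 37 °C, then filtered over glass fiber. Ki reported.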

[4] = target: T2, 5-hydroxytryptamine receptor 1B; test: as §2; remark: listed apart in the source
Outline: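 Competition binding on washed rat striatal membrane homogenate (8 mg) with 2.0 nM [³H]5-HT. 10⁻⁷ M 8-OH-DPAT and mesulergine block 5-HT1A and 5-HT1C sites; 10⁻⁶ M 5-HT defines nonspecific binding. Buffer: 50 mM Tris HCl, EDTA, MgSO₄, 10 μM pargyline, 0.1% ascorbate. Eleven concentrations, at least triplicate. 37 °C for 30 min, then glass-fiber filtration. Ki given.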

T2 sequence (P28564 whole entry): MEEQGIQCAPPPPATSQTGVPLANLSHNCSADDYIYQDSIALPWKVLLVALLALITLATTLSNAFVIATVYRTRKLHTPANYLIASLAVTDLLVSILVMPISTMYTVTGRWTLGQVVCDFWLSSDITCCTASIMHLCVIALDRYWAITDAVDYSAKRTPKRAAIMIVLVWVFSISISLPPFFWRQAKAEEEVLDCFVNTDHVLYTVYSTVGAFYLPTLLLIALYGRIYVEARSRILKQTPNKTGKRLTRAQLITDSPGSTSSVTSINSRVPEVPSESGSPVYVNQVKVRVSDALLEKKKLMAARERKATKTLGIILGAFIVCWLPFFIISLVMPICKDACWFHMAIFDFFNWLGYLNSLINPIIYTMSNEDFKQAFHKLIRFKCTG

Ki [1]	Ki [2]	Ki (Adrenergic receptor beta)	Ki [3]	Ki [4]	SMILES
3.3 µM	3.1 µM	–	–	–	CNCCCOc1ccccc1
0.039 µM	1.1 µM	5 µM	–	–	CCCCN(CC)CCOc1cccc2ccccc12
0.06 µM	–	–	–	–	NCCOc1cccc2ccccc12
4.9 µM	> 10 µM	–	–	–	CN(C)CCCOc1ccccc1O
0.095 µM	–	–	–	–	CN(CCOc1cccc2ccccc12)Cc1ccccc1
0.045 µM	1.8 µM	5.3 µM	–	–	CCCN(C)CCOc1cccc2ccccc12
2.75 µM	> 10 µM	–	–	–	CCCN(CCC)CCCOc1ccccc1
0.4 µM	1 µM	–	–	–	CN(C)CCCCOc1cccc2ccccc12
–	–	–	1.32 µM	8 µM	CCCN(CCC)CC(O)COc1cccc2ccccc12 (centres undefined)
–	–	–	3.53 µM	–	CCCCN(CC)CCC(=O)c1cccc2ccccc12
0.45 µM	6.1 µM	–	–	–	CCCN(CCC)CCCOc1cccc2ccccc12
4.85 µM	> 10 µM	–	–	–	CN(C)CCCOc1ccccc1
–	–	–	5 µM	> 10 µM	CN(C)CCCCc1ccccc1
–	–	–	0.3 µM	–	CCCCN(CC)CCCc1cccc2ccccc12
–	–	–	0.54 µM	–	CCCCN(CC)CCCC1CCCc2ccccc21 (centres undefined)
0.08 µM	1.5 µM	4.5 µM	–	–	CN(C)CCOc1cccc2ccccc12
0.225 µM	5.65 µM	8.3 µM	–	–	CCCCN(CCCC)CCCOc1cccc2ccccc12
3 µM	> 10 µM	–	–	–	COc1ccccc1OCCCN(C)C
0.15 µM	9 µM	> 10 µM	–	–	CCCCN(CCCC)CCOc1cccc2ccccc12
–	–	–	3.42 µM	–	CN(C)Cc1cccc2ccccc12
0.345 µM	1 µM	2.4 µM	–	–	CN(C)CCCOc1cccc2ccccc12

SMILES	Ki [1]	Ki [2]	Ki (Adrenergic receptor beta)	Ki [3]	Ki [4]
CN(C)CCCNc1ccccc1	> 25 µM	> 10 µM	–	–	–
